Reference: ChEMBL document CHEMBL1140872, “Discovery of a potent and selective inhibitor for human carbonyl reductase 1 from propionate scanning applied to the macrolide zearalenone” (Bioorg Med Chem, 2009)

Assays:
[1] = biological target: Serine/threonine-protein kinase pim-1 (Homo sapiens) (UniProt P11309); test: Binding affinity to human recombinant PIM1 expressed in Escherichia coli assessed as thermal shift by differential scanning fluorimetry
Method in brief: (§1)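 Thermal-shift (DSF) binding assay with purified recombinant catalytic domains or proteins carrying an N- or C-terminal His6 tag or GST fusion. Purity was >95% by SDS/PAGE and identity was confirmed by MS. Protein was at 2 µM final in 10 mM HEPES pH 7.5 and 150 mM NaCl. Tm shift is reported, with 2 °C as the threshold for binding.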

[2] = biological target: Serine/threonine-protein kinase pim-2 (Homo sapiens) (UniProt Q9P1W9); test: Binding affinity to human recombinant PIM2 expressed in Escherichia coli assessed as thermal shift by differential scanning fluorimetry; method in brief: as §1
[3] = biological target: Mitogen-activated protein kinase 6 (Homo sapiens) (UniProt Q16659); test: Binding affinity to human recombinant MAPK6 expressed in Escherichia coli assessed as thermal shift by differential scanning fluorimetry; method in brief: as §1
[4] = biological target: Mitogen-activated protein kinase 11 (Homo sapiens) (UniProt Q15759); test: Binding affinity to human recombinant MAPK11 expressed in Escherichia coli assessed as thermal shift by differential scanning fluorimetry; method in brief: as §1
[5] = biological target: Casein kinase I isoform gamma-1 (Homo sapiens) (UniProt Q9HCP0); test: Binding affinity to human recombinant CSNK1G1 expressed in Escherichia coli assessed as thermal shift by differential scanning fluorimetry; method in brief: as §1
[6] = biological target: T1, Serine/threonine-protein kinase PLK4 (Homo sapiens) (UniProt O00444); test: Binding affinity to human recombinant PLK4 expressed in Escherichia coli assessed as thermal shift by differential scanning fluorimetry; method in brief: as §1
T1 sequence (whole entry): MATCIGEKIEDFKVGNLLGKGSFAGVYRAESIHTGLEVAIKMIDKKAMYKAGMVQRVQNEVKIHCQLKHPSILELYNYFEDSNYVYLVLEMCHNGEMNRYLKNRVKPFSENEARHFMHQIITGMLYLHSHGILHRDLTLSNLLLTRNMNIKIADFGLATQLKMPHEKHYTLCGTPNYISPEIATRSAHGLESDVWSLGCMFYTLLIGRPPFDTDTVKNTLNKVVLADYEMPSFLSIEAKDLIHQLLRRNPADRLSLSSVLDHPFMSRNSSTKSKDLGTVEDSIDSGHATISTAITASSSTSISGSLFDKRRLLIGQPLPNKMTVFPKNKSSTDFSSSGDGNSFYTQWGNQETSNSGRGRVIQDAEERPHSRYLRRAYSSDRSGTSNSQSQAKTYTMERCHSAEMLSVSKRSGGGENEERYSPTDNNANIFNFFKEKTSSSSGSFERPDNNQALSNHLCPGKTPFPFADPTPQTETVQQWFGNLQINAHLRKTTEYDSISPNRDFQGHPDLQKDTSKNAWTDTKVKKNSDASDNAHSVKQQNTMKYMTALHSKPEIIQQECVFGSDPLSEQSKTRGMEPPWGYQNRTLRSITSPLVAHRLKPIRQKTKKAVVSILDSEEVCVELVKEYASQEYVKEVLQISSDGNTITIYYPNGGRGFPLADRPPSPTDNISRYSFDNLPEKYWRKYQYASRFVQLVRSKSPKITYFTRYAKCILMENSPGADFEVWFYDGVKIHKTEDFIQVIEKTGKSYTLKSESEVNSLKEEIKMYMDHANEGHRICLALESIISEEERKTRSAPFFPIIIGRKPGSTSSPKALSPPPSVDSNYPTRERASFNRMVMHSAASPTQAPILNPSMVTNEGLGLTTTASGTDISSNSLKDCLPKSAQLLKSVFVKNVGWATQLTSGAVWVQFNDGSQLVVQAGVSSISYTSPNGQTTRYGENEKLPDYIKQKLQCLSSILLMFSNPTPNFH

[7] = biological target: Serine/threonine-protein kinase PAK 6 (Homo sapiens) (UniProt Q9NQU5); test: Binding affinity to human recombinant PAK6 expressed in Escherichia coli assessed as thermal shift by differential scanning fluorimetry; method in brief: as §1
[8] = biological target: T2, Carbonyl reductase [NADPH] 1 (Homo sapiens) (UniProt P16152); test: Binding affinity to human recombinant carbonyl reductase 1 expressed in Escherichia coli assessed as thermal shift by differential scanning fluorimetry in absence of cofactor; method in brief: as §1
T2 sequence (whole entry): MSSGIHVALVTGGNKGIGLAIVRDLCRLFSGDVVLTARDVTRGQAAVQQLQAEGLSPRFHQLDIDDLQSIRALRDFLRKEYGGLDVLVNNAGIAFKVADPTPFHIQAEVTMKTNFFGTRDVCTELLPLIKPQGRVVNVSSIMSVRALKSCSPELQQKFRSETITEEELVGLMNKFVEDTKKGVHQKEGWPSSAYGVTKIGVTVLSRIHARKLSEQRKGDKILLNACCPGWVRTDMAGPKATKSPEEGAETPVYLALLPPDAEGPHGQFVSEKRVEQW

[9] = biological target: T2, Carbonyl reductase [NADPH] 1 (Homo sapiens); test: Binding affinity to human recombinant carbonyl reductase 1 expressed in Escherichia coli assessed as thermal shift by differential scanning fluorimetry in presence of NADP+; method in brief: as §1
[10] = biological target: T2, Carbonyl reductase [NADPH] 1 (Homo sapiens); test: Binding affinity to human recombinant carbonyl reductase 1 expressed in Escherichia coli assessed as thermal shift by differential scanning fluorimetry in presence of NADPH; method in brief: as §1
[11] = biological target: T3, Carbonyl reductase [NADPH] 3 (Homo sapiens) (UniProt O75828); test: Binding affinity to human recombinant carbonyl reductase 3 expressed in Escherichia coli assessed as thermal shift by differential scanning fluorimetry in absence of cofactor; method in brief: as §1
T3 sequence (whole entry): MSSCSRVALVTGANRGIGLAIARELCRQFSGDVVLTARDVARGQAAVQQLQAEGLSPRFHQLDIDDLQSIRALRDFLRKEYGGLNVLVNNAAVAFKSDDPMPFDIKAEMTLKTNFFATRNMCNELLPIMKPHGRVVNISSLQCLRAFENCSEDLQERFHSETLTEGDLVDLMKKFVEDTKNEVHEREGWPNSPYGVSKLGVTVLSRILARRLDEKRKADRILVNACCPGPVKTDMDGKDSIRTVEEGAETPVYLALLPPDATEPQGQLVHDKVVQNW

[12] = biological target: T3, Carbonyl reductase [NADPH] 3 (Homo sapiens); test: Binding affinity to human recombinant carbonyl reductase 3 expressed in Escherichia coli assessed as thermal shift by differential scanning fluorimetry in presence of NADP+; method in brief: as §1

Measured: Tm

Serine/threonine-protein kinase pim-2 (Homo sapiens), sequence (Q9P1W9 whole entry, looked up): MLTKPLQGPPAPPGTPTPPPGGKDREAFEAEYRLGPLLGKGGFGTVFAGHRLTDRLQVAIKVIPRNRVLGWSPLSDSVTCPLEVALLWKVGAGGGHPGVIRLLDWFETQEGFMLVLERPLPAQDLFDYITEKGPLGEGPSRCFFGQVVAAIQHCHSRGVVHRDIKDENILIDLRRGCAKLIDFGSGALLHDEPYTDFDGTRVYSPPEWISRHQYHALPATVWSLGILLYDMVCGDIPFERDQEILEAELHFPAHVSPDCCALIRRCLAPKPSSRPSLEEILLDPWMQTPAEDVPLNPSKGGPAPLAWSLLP
Serine/threonine-protein kinase PAK 6 (Homo sapiens), sequence (Q9NQU5 whole entry, looked up): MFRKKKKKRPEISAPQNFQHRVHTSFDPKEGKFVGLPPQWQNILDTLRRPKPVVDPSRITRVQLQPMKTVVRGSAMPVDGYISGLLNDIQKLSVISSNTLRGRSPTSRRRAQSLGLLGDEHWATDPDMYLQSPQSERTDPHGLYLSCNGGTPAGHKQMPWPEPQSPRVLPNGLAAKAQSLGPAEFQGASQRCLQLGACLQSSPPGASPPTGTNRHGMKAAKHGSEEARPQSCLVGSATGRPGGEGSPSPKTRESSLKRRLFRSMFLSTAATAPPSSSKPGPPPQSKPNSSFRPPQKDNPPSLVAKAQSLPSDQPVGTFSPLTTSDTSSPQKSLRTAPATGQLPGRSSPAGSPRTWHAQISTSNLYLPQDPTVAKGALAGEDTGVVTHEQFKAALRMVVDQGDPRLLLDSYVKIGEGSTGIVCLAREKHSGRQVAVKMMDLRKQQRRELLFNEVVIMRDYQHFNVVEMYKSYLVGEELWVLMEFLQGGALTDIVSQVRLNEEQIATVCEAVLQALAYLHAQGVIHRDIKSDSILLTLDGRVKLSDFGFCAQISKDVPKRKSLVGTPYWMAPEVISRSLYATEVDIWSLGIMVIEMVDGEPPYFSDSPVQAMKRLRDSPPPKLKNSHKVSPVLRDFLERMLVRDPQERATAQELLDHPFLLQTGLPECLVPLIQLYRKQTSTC
Serine/threonine-protein kinase pim-1 (Homo sapiens), sequence (P11309 whole entry, looked up, the tested form may be a part): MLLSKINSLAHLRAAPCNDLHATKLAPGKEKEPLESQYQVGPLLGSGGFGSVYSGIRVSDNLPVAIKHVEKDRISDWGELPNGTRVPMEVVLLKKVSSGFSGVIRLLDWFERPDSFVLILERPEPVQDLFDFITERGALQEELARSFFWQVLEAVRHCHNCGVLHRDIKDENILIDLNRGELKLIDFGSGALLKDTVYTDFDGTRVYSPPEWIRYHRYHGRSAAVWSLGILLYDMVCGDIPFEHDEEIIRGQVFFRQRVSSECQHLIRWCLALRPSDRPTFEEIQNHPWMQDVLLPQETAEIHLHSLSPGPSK
Mitogen-activated protein kinase 6 (Homo sapiens), sequence (Q16659 whole entry): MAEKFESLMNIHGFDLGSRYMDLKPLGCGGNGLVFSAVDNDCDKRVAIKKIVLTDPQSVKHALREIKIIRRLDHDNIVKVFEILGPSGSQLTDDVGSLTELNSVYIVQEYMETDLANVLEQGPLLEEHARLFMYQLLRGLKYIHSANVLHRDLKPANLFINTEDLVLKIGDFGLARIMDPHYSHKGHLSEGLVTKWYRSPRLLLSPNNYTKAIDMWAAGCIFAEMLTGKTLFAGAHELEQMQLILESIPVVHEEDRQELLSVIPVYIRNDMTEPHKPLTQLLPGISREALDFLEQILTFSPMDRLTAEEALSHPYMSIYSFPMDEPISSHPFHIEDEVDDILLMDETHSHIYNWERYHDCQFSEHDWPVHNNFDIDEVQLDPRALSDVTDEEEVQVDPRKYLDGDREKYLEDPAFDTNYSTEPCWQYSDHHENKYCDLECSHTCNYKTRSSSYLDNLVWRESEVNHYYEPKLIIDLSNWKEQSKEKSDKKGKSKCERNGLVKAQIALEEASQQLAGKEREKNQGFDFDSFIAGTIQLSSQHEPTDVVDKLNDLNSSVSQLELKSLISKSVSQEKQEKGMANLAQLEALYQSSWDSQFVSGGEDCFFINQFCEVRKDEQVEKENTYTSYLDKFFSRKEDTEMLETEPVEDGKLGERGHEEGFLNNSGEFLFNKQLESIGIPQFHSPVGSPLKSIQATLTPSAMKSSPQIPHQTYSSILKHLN
Casein kinase I isoform gamma-1 (Homo sapiens), sequence (Q9HCP0 whole entry, looked up, canonical isoform): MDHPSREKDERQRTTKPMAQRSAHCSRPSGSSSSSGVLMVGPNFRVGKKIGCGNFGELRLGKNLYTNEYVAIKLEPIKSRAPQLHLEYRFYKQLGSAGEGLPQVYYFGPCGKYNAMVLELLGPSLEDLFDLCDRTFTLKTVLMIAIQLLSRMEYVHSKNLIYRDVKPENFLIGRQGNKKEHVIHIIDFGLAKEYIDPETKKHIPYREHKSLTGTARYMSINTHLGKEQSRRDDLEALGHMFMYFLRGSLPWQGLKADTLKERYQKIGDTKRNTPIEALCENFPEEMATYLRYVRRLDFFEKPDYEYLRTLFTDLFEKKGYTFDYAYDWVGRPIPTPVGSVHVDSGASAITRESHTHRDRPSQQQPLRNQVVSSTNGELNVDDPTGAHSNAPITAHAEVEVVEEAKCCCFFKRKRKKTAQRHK
Mitogen-activated protein kinase 11 (Homo sapiens), sequence (Q15759 whole entry, canonical isoform): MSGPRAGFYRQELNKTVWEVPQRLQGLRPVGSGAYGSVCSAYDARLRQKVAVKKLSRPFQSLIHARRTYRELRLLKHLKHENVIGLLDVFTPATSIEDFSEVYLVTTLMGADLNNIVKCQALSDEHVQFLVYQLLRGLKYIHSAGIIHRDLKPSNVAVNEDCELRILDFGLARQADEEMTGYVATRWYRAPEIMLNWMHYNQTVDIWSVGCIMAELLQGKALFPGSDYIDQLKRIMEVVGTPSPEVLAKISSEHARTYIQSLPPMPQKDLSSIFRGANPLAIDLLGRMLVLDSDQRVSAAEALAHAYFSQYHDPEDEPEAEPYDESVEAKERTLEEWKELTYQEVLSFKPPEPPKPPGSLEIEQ

C[C@H]1CCCC(=O)CCC/C=C/c2cc(O)cc(O)c2C(=O)O1
3 °C: [1]
2.6 °C: [2]
3.6 °C: [9]
< 2 °C: all other assays above

COc1cc(O)c2c(c1)/C=C/CC[C@H](C)C(=O)CCC[C@H](C)OC2=O
< 2 °C: all assays above

COc1cc2c(c(OC)c1)C(=O)O[C@@H](C)CCC[C@@H](O)[C@@H](C)CC/C=C/2
< 2 °C: all assays above

C[C@H]1CCCC(=O)[C@@H](C)CC/C=C/c2cc(O)cc(O)c2C(=O)O1
3.9 °C: [9]
2.2 °C: [1]
< 2 °C: all other assays above

COc1cc2c(c(OC)c1)C(=O)O[C@@H](C)CCCC(=O)[C@@H](C)CC/C=C/2
< 2 °C: all assays above

COC1=C2C[C@@H](C)C[C@H](OC)[C@H](O)[C@@H](C)/C=C(\C)[C@H](OC(N)=O)[C@@H](OC)/C=C\C=C(/C)C(=O)NC(=CC1=O)C2=O
< 2 °C: all assays above

C[C@@H]1C[C@H]2O[C@@H]2/C=C\C=C\C(=O)Cc2c(Cl)c(O)cc(O)c2C(=O)O1 [RADICICOL]
4.6 °C: [9]
< 2 °C: all other assays above
